Results pooled from the literature.
Compare with care: the assays were run in different laboratories.
SETD7: Histone-lysine N-methyltransferase SETD7 (SETD7, Homo sapiens, UniProt Q8WTS6)
SLC10A2: Ileal sodium/bile acid cotransporter (SLC10A2, Homo sapiens, UniProt Q12908)

O=c1c(O)cccc2cc(O)c(O)c(O)c12  inhibition (SETD7; cell-free assay; 10 µM): 27%
CN1CC(Oc2cnc(C#N)cc2-c2ccn3nc(NC(=O)C4CC4)cc3c2)C1  inhibition (Serine/threonine-protein kinase 35 (STK35, Homo sapiens, UniProt Q8TDR2); enzyme activity; inhibitor; 1 µM): 1%
O=c1c(O)cccc2c([C@H]3Oc4cc(O)cc(O)c4C[C@H]3O)cc(O)c(O)c12  inhibition (SETD7; cell-free assay; 10 µM): 16%
C=C[C@H]1C[N@@]2CC[C@H]1C[C@H]2[C@H](O)c1ccnc2ccc(OC)cc12  inhibition (SLC10A2; transporter uptake; inhibitor; radiometric; 1 mM): 59.9%
CC(=O)N[C@H]1CSSC[C@@H](C(=O)N[C@H](Cc2c[nH]c3ccccc23)C(N)=O)NC(=O)[C@@H](Cc2ccccc2)NC(=O)[C@H](CCCNC(=N)N)NC1=O  inhibition (Melanocortin receptor 5 (MC5R, Homo sapiens, UniProt P33032); ligand displacement; radioligand; 10 µM; 40 min): 0%
O=C(O)c1cc(=O)c2c(OCC(O)COc3cccc4oc(C(=O)O)cc(=O)c34)cccc2o1  inhibition (SLC10A2; transporter uptake; inhibitor; radiometric; 1 mM): < 10%
CCN(c1cc(C#CCN2CCOCC2)cc(C(=O)NCc2c(C)cc(C)[nH]c2=O)c1C)[C@H]1CC[C@H](N(C)CCOC)CC1  inhibition (Histone-lysine N-methyltransferase SETD2 (SETD2, Homo sapiens, UniProt Q9BYW2); enzyme activity; inhibitor; 1 µM): 20%
CNC(=C[N+](=O)[O-])NCCSCc1ccc(CN(C)C)o1  inhibition (SLC10A2; transporter uptake; inhibitor; radiometric; 1 mM): 30.2%
CSCCC(NC=O)C(=O)NC(C)C(=O)O (stereo not drawn)  inhibition (SETD7; cell-free assay; 10 µM): 7%
